As usually defined, the MIC is the least concentration at which growth counts as inhibited. Lower therefore signals inhibition by little substance.

The structures appear in SMILES notation. In brackets after ≈: the same amount, converted by molar mass.

Experimental findings from ChEMBL document CHEMBL4359823, “Switching on the activity of 1,5-diaryl-pyrrole derivatives against drug-resistant ESKAPE bacteria: Structure-activity relationships and mode of action studies” (Eur J Med Chem, 2019) are described below.

Common to all, as to type: functional
Test [1] relates to Pseudomonas aeruginosa. Description: Antibacterial activity against Pseudomonas aeruginosa NCTC13437 measured after overnight incubation by microbroth dilution method. Put shortly: (§1)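 Microbroth dilution MIC. Compound DMSO stocks were diluted in water as a 2-fold series. Overnight TSB cultures were back-diluted to OD 0.01 and mixed 1:1 with compound. Plates were incubated overnight at 37 °C. MIC was the lowest concentration without visible growth (<0.1 OD600), run in duplicate.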
On the technique in general: Broth dilution looks for growth in wells or tubes with falling amounts of substance.

Test [2] deals with Staphylococcus aureus. Description: Antibacterial activity against methicillin resistant Staphylococcus aureus NCTC13616 measured after overnight incubation by microbroth dilution method. Put shortly: (§2)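 Microbroth dilution: DMSO stocks diluted in water, 2-fold series. Overnight TSB cultures back-diluted to OD 0.01 and mixed 1:1 with compound. Incubated overnight at 37 °C; MIC taken as lowest concentration without visible growth (<0.1 OD600). Run in duplicate; matching DMSO levels checked for effect on growth.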

For test [3], the system named is Acinetobacter baumannii. Description: Antibacterial activity against Acinetobacter baumannii AYE measured after overnight incubation by microbroth dilution method. Put shortly: as §1
Test [4] relates to Pseudomonas aeruginosa. Description: Antibacterial activity against Pseudomonas aeruginosa PAO1 measured after overnight incubation by microbroth dilution method. Put shortly:
as §1

Test [5] deals with Klebsiella pneumoniae. Description: Antibacterial activity against Klebsiella pneumoniae M6 measured after overnight incubation by microbroth dilution method. Put shortly:
as §1

The test system of test [6] is Staphylococcus aureus. The test is described as follows: Antibacterial activity against methicillin sensitive Staphylococcus aureus NCTC 6571 measured after overnight incubation by microbroth dilution method. Put shortly:
as §2

The subject of test [7] is Acinetobacter baumannii. The test is described as follows: Antibacterial activity against Acinetobacter baumannii ATCC 17978 measured after overnight incubation by microbroth dilution method. Put shortly: as §1
For test [8], the system named is Staphylococcus aureus. The test is described as follows: Antibacterial activity against methicillin resistant Staphylococcus aureus NCTC13277 measured after overnight incubation by microbroth dilution method. Put shortly:
as §2

In test [9] the test system is Enterococcus faecalis. Description: Antibacterial activity against vancomycin sensitive Enterococcus faecalis NCTC775 measured after overnight incubation by microbroth dilution method. Put shortly:
as §2

The test system of test [10] is Enterococcus faecalis. Description: Antibacterial activity against vancomycin resistant Enterococcus faecalis NCTC12201 measured after overnight incubation by microbroth dilution method. Put shortly:
as §2

The test system of test [11] is Klebsiella pneumoniae. Description: Antibacterial activity against Klebsiella pneumoniae NCTC13368 measured after overnight incubation by microbroth dilution method. Put shortly: as §1
Test [12] has as its system Enterococcus faecalis. Description: Antibacterial activity against vancomycin resistant Enterococcus faecalis NCTC12204 measured after overnight incubation by microbroth dilution method. Put shortly:
as §2

Another test has as its system Escherichia coli. The test is described as follows: Antibacterial activity against Escherichia coli NCTC12923 measured after overnight incubation by microbroth dilution method. Put shortly:
as §1

Consider `Cc1c(CNCCCCCCCCNC(=N)N)cc(-c2ccc(Cl)cc2)n1-c1ccc(Cl)cc1`, for which the MIC against Pseudomonas aeruginosa [1] is 64 µg/mL (≈ 128 µM); against Staphylococcus aureus [2] it was 4 µg/mL (≈ 7.99 µM); in the test with Acinetobacter baumannii [3] it was 32 µg/mL (≈ 63.9 µM); against Pseudomonas aeruginosa [4] it was 128 µg/mL (≈ 256 µM); with Klebsiella pneumoniae [5], 16 µg/mL (≈ 32 µM); against Staphylococcus aureus [6], 4 µg/mL (≈ 7.99 µM). The MIC against Acinetobacter baumannii [7] is 8 µg/mL (≈ 16 µM); with Staphylococcus aureus [8], 4 µg/mL (≈ 7.99 µM); in the test on Enterococcus faecalis [9], 8 µg/mL (≈ 16 µM); against Enterococcus faecalis [10] it was 8 µg/mL (≈ 16 µM); in the test on Klebsiella pneumoniae [11] it was 32 µg/mL (≈ 63.9 µM); with Enterococcus faecalis [12], 4 µg/mL (≈ 7.99 µM). The same compound came in with an MIC against Escherichia coli of 8 µg/mL (≈ 16 µM).
Take `Cc1c(CNC2CCCCC2)cc(-c2ccc(Cl)cc2)n1-c1ccccc1C(F)(F)F`: the MIC was over 128 µg/mL with Pseudomonas aeruginosa [1]; 8 µg/mL (≈ 17.9 µM) in the test on Staphylococcus aureus [2]; 128 µg/mL (≈ 286 µM) in the test with Acinetobacter baumannii [3]; over 128 µg/mL in the test with Pseudomonas aeruginosa [4]; over 128 µg/mL with Klebsiella pneumoniae [5]; 4 µg/mL (≈ 8.95 µM) with Staphylococcus aureus [6]. In addition, the MIC in the test with Acinetobacter baumannii [7] was over 128 µg/mL; against Staphylococcus aureus [8], 8 µg/mL (≈ 17.9 µM); in the test with Enterococcus faecalis [9], 4 µg/mL (≈ 8.95 µM); in the test with Enterococcus faecalis [10], 4 µg/mL (≈ 8.95 µM); with Klebsiella pneumoniae [11], over 128 µg/mL; against Enterococcus faecalis [12] it was 2 µg/mL (≈ 4.47 µM). The MIC against Escherichia coli was over 128 µg/mL.
In the case of `Cc1c(CNC2CCC(NC(=N)N)CC2)cc(-c2ccc(Cl)cc2)n1-c1ccc([N+](=O)[O-])cc1` (configuration not stated), the MIC against Pseudomonas aeruginosa [1] was over 128 µg/mL; with Staphylococcus aureus [2] it was 8 µg/mL (≈ 16.6 µM); with Acinetobacter baumannii [3], over 128 µg/mL; in the test with Pseudomonas aeruginosa [4], over 128 µg/mL; against Klebsiella pneumoniae [5], over 128 µg/mL; against Staphylococcus aureus [6], 4 µg/mL (≈ 8.32 µM). Besides, the MIC is 64 µg/mL (≈ 133 µM) against Acinetobacter baumannii [7]; 8 µg/mL (≈ 16.6 µM) in the test with Staphylococcus aureus [8]; 32 µg/mL (≈ 66.5 µM) with Enterococcus faecalis [9]; 64 µg/mL (≈ 133 µM) in the test on Enterococcus faecalis [10]; over 128 µg/mL with Klebsiella pneumoniae [11]; 16 µg/mL (≈ 33.3 µM) against Enterococcus faecalis [12]. The compound further showed an MIC in the test with Escherichia coli of 64 µg/mL (≈ 133 µM).
On to `COc1ccc(-n2c(-c3ccc(Cl)cc3)cc(CNC3CCCCC3)c2C)cc1`, for which the MIC was over 128 µg/mL in the test on Pseudomonas aeruginosa [1]; 16 µg/mL (≈ 39.1 µM) in the test with Staphylococcus aureus [2]; over 128 µg/mL with Acinetobacter baumannii [3]; over 128 µg/mL against Pseudomonas aeruginosa [4]; over 128 µg/mL against Klebsiella pneumoniae [5]; 16 µg/mL (≈ 39.1 µM) in the test with Staphylococcus aureus [6]. For the same compound, the MIC was 128 µg/mL (≈ 313 µM) with Acinetobacter baumannii [7]; 16 µg/mL (≈ 39.1 µM) against Staphylococcus aureus [8]; 8 µg/mL (≈ 19.6 µM) in the test with Enterococcus faecalis [9]; 8 µg/mL (≈ 19.6 µM) in the test on Enterococcus faecalis [10]; over 128 µg/mL with Klebsiella pneumoniae [11]; 8 µg/mL (≈ 19.6 µM) with Enterococcus faecalis [12]. The MIC against Escherichia coli was over 128 µg/mL.
For the compound `Cc1c(CNC(C)C)cc(-c2ccc(Cl)cc2)n1-c1ccc(Cl)cc1`, the minimum inhibitory concentration (MIC) with Pseudomonas aeruginosa [1] is over 128 µg/mL; against Staphylococcus aureus [2], 8 µg/mL (≈ 21.4 µM); against Acinetobacter baumannii [3], 64 µg/mL (≈ 171 µM); against Pseudomonas aeruginosa [4], over 128 µg/mL; in the test on Klebsiella pneumoniae [5], over 128 µg/mL; in the test with Staphylococcus aureus [6], 8 µg/mL (≈ 21.4 µM). Moreover, the MIC against Acinetobacter baumannii [7] was 32 µg/mL (≈ 85.7 µM); in the test on Staphylococcus aureus [8], 8 to 16 µg/mL (≈ 21.4 to 42.9 µM); against Enterococcus faecalis [9], 8 µg/mL (≈ 21.4 µM); against Enterococcus faecalis [10] it was 8 µg/mL (≈ 21.4 µM); in the test on Klebsiella pneumoniae [11], over 128 µg/mL; against Enterococcus faecalis [12], 4 µg/mL (≈ 10.7 µM). This compound displayed an MIC against Escherichia coli of 32 to 128 µg/mL (≈ 85.7 to 343 µM).
In the case of `Cc1c(CNCC2CCCCC2)cc(-c2ccc(Cl)cc2)n1-c1ccc(Cl)cc1`, the MIC was over 128 µg/mL in the test with Pseudomonas aeruginosa [1]; 4 µg/mL (≈ 9.36 µM) in the test with Staphylococcus aureus [2]; over 128 µg/mL with Acinetobacter baumannii [3]; over 128 µg/mL with Pseudomonas aeruginosa [4]; over 128 µg/mL against Klebsiella pneumoniae [5]; 4 µg/mL (≈ 9.36 µM) against Staphylococcus aureus [6]. For the same compound, the MIC against Acinetobacter baumannii [7] was over 128 µg/mL; against Staphylococcus aureus [8], 4 µg/mL (≈ 9.36 µM); in the test with Enterococcus faecalis [9], 2 µg/mL (≈ 4.68 µM); in the test with Enterococcus faecalis [10], 4 µg/mL (≈ 9.36 µM); in the test with Klebsiella pneumoniae [11], over 128 µg/mL; against Enterococcus faecalis [12] it was 2 µg/mL (≈ 4.68 µM). The MIC against Escherichia coli is over 128 µg/mL.
`Cc1c(CNC2CCCCC2)cc(-c2ccc(Cl)cc2)n1-c1ccc(F)cc1`: the MIC in the test on Pseudomonas aeruginosa [1] was over 128 µg/mL; against Staphylococcus aureus [2], 8 µg/mL (≈ 20.2 µM); against Acinetobacter baumannii [3], 128 µg/mL (≈ 322 µM); in the test on Pseudomonas aeruginosa [4], over 128 µg/mL; against Klebsiella pneumoniae [5], over 128 µg/mL; against Staphylococcus aureus [6], 8 µg/mL (≈ 20.2 µM). In addition, the MIC in the test on Acinetobacter baumannii [7] is 64 µg/mL (≈ 161 µM); against Staphylococcus aureus [8], 8 µg/mL (≈ 20.2 µM); against Enterococcus faecalis [9], 4 µg/mL (≈ 10.1 µM); against Enterococcus faecalis [10], 4 µg/mL (≈ 10.1 µM); against Klebsiella pneumoniae [11], over 128 µg/mL; against Enterococcus faecalis [12] it was 4 µg/mL (≈ 10.1 µM). The same compound registered an MIC in the test with Escherichia coli of over 128 µg/mL.
As for `Cc1cc(CNCc2ccccc2)c(C)n1-c1ccc(Cl)cc1`, the MIC is over 128 µg/mL against Staphylococcus aureus [2]; over 128 µg/mL against Staphylococcus aureus [6]; over 128 µg/mL in the test with Staphylococcus aureus [8]; over 128 µg/mL with Enterococcus faecalis [9]; over 128 µg/mL against Enterococcus faecalis [10]; 128 µg/mL (≈ 394 µM) against Enterococcus faecalis [12].
